# Data reported in ChEMBL document CHEMBL1287677, “Antimalarial histone deacetylase inhibitors containing cinnamate or NSAID components” (Bioorg Med Chem Lett, 2010).
# Activity calls are given as the source filed them. The calls are words filed in the database; no cut-off is given here.
# Assays:
# Plasmodium falciparum = test: Antimalarial activity against drug-sensitive ring-stage Plasmodium falciparum 3D7 infected in human O+ erythrocytes assessed as inhibition of parasite growth by [3H]hypoxanthine incorporation assay; assay type: functional, organism-based
# Histone deacetylase = target: T1, Histone deacetylase (Plasmodium falciparum 3D7, UniProt Q7K6A1); test: (§1) Inhibition of Plasmodium falciparum 3D7 HDAC1 in infected-human erythrocytes assessed as histone H4 hyperacetylation after 1.5 hrs by SDS-PAGE analysis; assay type: cell-based
# T1 sequence (Q7K6A1 whole entry): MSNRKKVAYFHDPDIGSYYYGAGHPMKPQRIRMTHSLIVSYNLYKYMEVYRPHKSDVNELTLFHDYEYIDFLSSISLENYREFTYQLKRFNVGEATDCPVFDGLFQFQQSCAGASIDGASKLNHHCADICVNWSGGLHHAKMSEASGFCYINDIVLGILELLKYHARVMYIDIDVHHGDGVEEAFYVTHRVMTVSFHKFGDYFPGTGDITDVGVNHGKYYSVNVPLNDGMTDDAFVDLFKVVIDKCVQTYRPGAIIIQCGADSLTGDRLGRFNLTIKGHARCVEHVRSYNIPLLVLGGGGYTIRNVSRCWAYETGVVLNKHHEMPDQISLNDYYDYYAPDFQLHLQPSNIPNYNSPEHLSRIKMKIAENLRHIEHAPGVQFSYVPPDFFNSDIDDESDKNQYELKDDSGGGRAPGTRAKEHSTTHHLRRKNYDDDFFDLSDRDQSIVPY
# [1] = target: T2, Histone deacetylase (Plasmodium falciparum 3D7) (UniProt Q7K6A1); test: as §1; assay type: cell-based
# T2 sequence (whole entry): T1 sequence (Q7K6A1 whole entry)
# [2] = target: T2, Histone deacetylase (Plasmodium falciparum 3D7); test: Inhibition of trophozoite stage of Plasmodium falciparum 3D7 HDAC1 in infected-human erythrocytes assessed as histone H4 hyperacetylation at 20 to 100 nM after 3.5 hrs by Western blot analysis; assay type: cell-based
# Summary of the method: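 P. falciparum 3D7-infected erythrocytes exposed to 20 and 100 nM compound for 3.5 h. Vehicle controls (0.1% DMSO) sampled at start and at 3.5 h. Total protein extracted and run on 15% SDS–PAGE. Histone H4 hyperacetylation read by Western blot with polyclonal anti-tetra-acetyl histone H4 antiserum. Loading checked by Coomassie staining of a matched gel.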
# [3] = Selectivity index, ratio of IC50 for human NFF to IC50 for drug-sensitive ring-stage Plasmodium falciparum 3D7
# Summary of the method: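 Ratio computed as NFF IC50 divided by 3D7 IC50. Each IC50 is the mean of three experiments.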
# NFF = test: Cytotoxicity against human NFF after 96 hrs by sulforhodamine B assay; assay type: cell-based
# [4] = Selectivity index, ratio of IC50 for human HeLa cells to IC50 for drug-sensitive ring-stage Plasmodium falciparum 3D7; assay type: toxicity, cell-based; conditions: read-out: Selectivity Index
Compound,IC50 (Plasmodium falciparum),IC90 (Plasmodium falciparum),also measured
O=C(CCCCC[C@H](NC(=O)Cc1ccccc1Nc1c(Cl)cccc1Cl)C(=O)Nc1cccc2cccnc12)NO,65 nM,119 nM,–
CC(C)CCOc1ccc(/C=C/C(=O)N[C@@H](CCCCCC(=O)NO)C(=O)Nc2cccc3cccnc23)cc1,217 nM,536 nM,–
COc1cc(/C=C/C(=O)N[C@@H](CCCCCC(=O)NO)C(=O)Nc2cccc3cccnc23)cc(OC)c1OC,52 nM,–,–
CC1=C(CC(=O)N[C@@H](CCCCCC(=O)NO)C(=O)Nc2cccc3cccnc23)c2cc(F)ccc2C1=Cc1ccc(S(C)=O)cc1 (stereo partly specified),35 nM,35 nM,–
O=C(/C=C/c1ccccc1)N[C@@H](CCCCCC(=O)NO)C(=O)Nc1cccc2cccnc12,–,–,IC50 (Histone deacetylase): 87 nM; inhibition [1]: Dose-dependent effect
O=C(/C=C/c1ccc(Oc2ccccc2)cc1)N[C@@H](CCCCCC(=O)NO)C(=O)Nc1cccc2cccnc12,156 nM,–,–
O=C(/C=C/c1cccc(OC/C=C/c2ccccc2)c1)N[C@@H](CCCCCC(=O)NO)C(=O)Nc1cccc2cccnc12,400 nM,805 nM,–
CC(C)c1ccc(NC(=O)[C@H](CCCCCC(=O)NO)NC(=O)c2ccc(N(C)C)cc2)cc1,22 nM,–,–
CC(C)CCOc1cccc(/C=C/C(=O)N[C@@H](CCCCCC(=O)NO)C(=O)Nc2cccc3cccnc23)c1,> 1000 nM,> 1000 nM,–
CC(C(=O)N[C@@H](CCCCCC(=O)NO)C(=O)Nc1cccc2cccnc12)c1ccc(-c2ccccc2)c(F)c1 (stereo partly specified),42 nM,76 nM,–
O=C(/C=C/c1ccc(OC/C=C/c2ccccc2)cc1)N[C@@H](CCCCCC(=O)NO)C(=O)Nc1cccc2cccnc12,453 nM,827 nM,–
O=C(/C=C/c1cccc(Br)c1)N[C@@H](CCCCCC(=O)NO)C(=O)Nc1cccc2cccnc12,50 nM,–,–
COc1ccc(/C=C/C(=O)N[C@@H](CCCCCC(=O)NO)C(=O)Nc2cccc3cccnc23)cc1OC,34 nM,61 nM,–
COc1ccc2cc([C@H](C)C(=O)N[C@@H](CCCCCC(=O)NO)C(=O)Nc3cccc4cccnc34)ccc2c1,14 nM,24 nM,inhibition [2]: Active; Selectivity Index [3]: 12; IC50 (NFF): 169 nM; selectivity ratio [4]: 17
COc1ccc(CCNC(=O)[C@H](CCCCCC(=O)NO)NC(=O)c2ccc(N(C)C)cc2)cc1OC,101 nM,–,–
Cc1ccc(C(=O)c2ccc(CC(=O)N[C@@H](CCCCCC(=O)NO)C(=O)Nc3cccc4cccnc34)n2C)cc1,47 nM,102 nM,–
CN(C)c1ccc(C(=O)N[C@@H](CCCCCC(=O)NO)C(=O)Nc2ccccc2Cc2ccccc2)cc1,5 nM,–,inhibition [2]: Active
CN(C)c1ccc(C(=O)N[C@@H](CCCCCC(=O)NO)C(=O)Nc2cccc3ccccc23)cc1,21 nM,–,–
Cc1ccc(COc2ccc(/C=C/C(=O)N[C@@H](CCCCCC(=O)NO)C(=O)Nc3cccc4cccnc34)cc2)cc1,153 nM,375 nM,–
Cc1cccc(Nc2ccccc2C(=O)N[C@@H](CCCCCC(=O)NO)C(=O)Nc2cccc3cccnc23)c1C,51 nM,89 nM,–
O=C(/C=C/c1ccco1)N[C@@H](CCCCCC(=O)NO)C(=O)Nc1cccc2cccnc12,15 nM,27 nM,–
CCCCOc1ccc(/C=C/C(=O)N[C@@H](CCCCCC(=O)NO)C(=O)Nc2cccc3cccnc23)cc1,184 nM,373 nM,–
O=C(/C=C/c1ccc(OCc2ccc(Br)cc2)cc1)N[C@@H](CCCCCC(=O)NO)C(=O)Nc1cccc2cccnc12,357 nM,687 nM,–
O=C(CCCCC[C@H](NC(=O)c1ccccc1O)C(=O)Nc1cccc2cccnc12)NO,115 nM,214 nM,–
CN(C)c1ccc(C(=O)N[C@@H](CCCCCC(=O)NO)C(=O)Nc2cccc3cccnc23)cc1,–,–,Selectivity Index [3]: 30; selectivity ratio [4]: 17
C[C@@H]1CC[C@H]2[C@@H](C)C(=O)O[C@@H]3O[C@@]4(C)CC[C@@H]1[C@]32OO4,–,–,inhibition [2]: inactive
COc1ccc2[nH]c(C)c(CC(=O)N[C@@H](CCCCCC(=O)NO)C(=O)Nc3cccc4cccnc34)c2c1,13 nM,22 nM,inhibition [2]: Active; Selectivity Index [3]: 20; IC50 (NFF): 260 nM; selectivity ratio [4]: 17
O=C(CCCCC[C@H](NC(=O)c1cc2ccccc2[nH]1)C(=O)Nc1cccc2cccnc12)NO,–,–,IC50 (Histone deacetylase): 78 nM; inhibition [1]: Dose-dependent effect
CC(C(=O)N[C@@H](CCCCCC(=O)NO)C(=O)Nc1cccc2cccnc12)c1ccc(N2Cc3ccccc3C2=O)cc1 (stereo partly specified),32 nM,65 nM,–
COc1cc(/C=C/C(=O)N[C@@H](CCCCCC(=O)NO)C(=O)Nc2cccc3cccnc23)cc(OC)c1O,14 nM,26 nM,–
